Screening results (PubChem)
D1 mod – allosteric modulators of human D1 dopamine receptor; P21728; B-score at 10 µM; hit rate 5.9% among 58,000; HEK293 D1, CRE-luciferase, dopamine EC30 potentiation; actives deviate in either direction;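 active means luminescence count or its row- and column-corrected plate score outside the 99.7% band of the plate's sample wells, on either side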
hDAT+cocaine – human DAT dopamine uptake with cocaine, either direction; Q01959; LLC-PK1 hDAT cells, [14C]-dopamine uptake with cocaine IC80; actives deviate in either direction; B-score at 10 µM; hit rate 1.3% among 110,000; AID 449768;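 active means Z score or B-score, a plate-position-corrected score, falls beyond the plate's 99.7% confidence bounds, in either direction; inactive means both scores lie inside the 99.7% bounds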;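 further: scored against the spread of the other compound wells on the same plate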
Target sequence (Q01959 whole entry, looked up): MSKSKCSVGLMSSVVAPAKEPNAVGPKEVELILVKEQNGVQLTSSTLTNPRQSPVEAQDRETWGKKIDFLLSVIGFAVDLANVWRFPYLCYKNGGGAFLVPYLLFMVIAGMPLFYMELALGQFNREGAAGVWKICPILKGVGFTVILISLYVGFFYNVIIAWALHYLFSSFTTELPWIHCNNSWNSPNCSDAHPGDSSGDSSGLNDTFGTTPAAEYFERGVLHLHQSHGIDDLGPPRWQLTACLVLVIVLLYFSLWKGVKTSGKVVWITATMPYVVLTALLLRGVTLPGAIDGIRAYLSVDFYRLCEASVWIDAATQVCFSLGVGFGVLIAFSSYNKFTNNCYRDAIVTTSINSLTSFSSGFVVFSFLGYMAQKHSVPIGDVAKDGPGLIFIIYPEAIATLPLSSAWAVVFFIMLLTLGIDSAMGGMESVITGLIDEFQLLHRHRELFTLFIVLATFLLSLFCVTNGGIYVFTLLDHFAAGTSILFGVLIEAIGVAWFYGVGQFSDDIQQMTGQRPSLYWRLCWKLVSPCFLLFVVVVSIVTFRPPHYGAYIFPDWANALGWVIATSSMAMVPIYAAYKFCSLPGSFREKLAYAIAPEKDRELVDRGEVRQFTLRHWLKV
PostGolgi ctrl – inhibits growth of the yeast control strain. efflux-deficient yeast background strain, growth absorbance A615, 16 h. inhibition, % at 10 µM. hit rate 5% among 98,000. AID 738
E coli WT exp – blocks growth of wild type E. coli BW25113 | hit rate 0.15% among 98,000 | AID 710 | growth inhibition, % at 100 µM | OD600 absorbance;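 active means growth inhibition above about 50% at one test dose, limit read from the data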;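 further: growth measured after 20 h incubation at 37 °C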
PostGolgi yeast – growth inhibition of a yeast mutant, post-Golgi transport screen. inhibition, % at 10 µM. post-Golgi transport phenotypic cell assay. hit rate 0.9% among 98,000;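 further: yeast cells grown in 1536-well plates; yeast grown about 18 h at 30C before absorbance read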
Ecoli tolC – E. coli tolC mutant growth inhibition; hit rate 2.2% among 65,000; E. coli BW25113 tolC mutant growth, OD615; AID 573; growth inhibition, % at 10 µM (by protocol);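 active means growth inhibition at or above a cutoff equal to the mean over every tested compound plus 3 SD, cut at about 60% in these data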;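 further: growth measured after 20 h incubation at 37 °C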
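Test system: tolC-deleted E. coli BW25113; medium: LB with kanamycin 50 µg/mL; compound: single-point testing at 10 µM; incubation: 20 h compound exposure of bacteria at 37 °C; signal: OD at 615 nm; evaluation: growth inhibition in percent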
Numbers without * were called inactive. Shown are actives, neighbours in structure and some others; about 9.3% of the full set was active somewhere. Unless noted, no stated cut-off is given here; in the data, active means inhibition above about 30%; inactive means the rest.

Screening CCCn1c(CN(Cc2ccccc2)Cc2ccccc2)nc2c1c(=O)n(C)c(=O)n2C returned D1 mod -0.016, hDAT+cocaine -2.2, PostGolgi ctrl 29, E coli WT exp 2, PostGolgi yeast -7 and Ecoli tolC 65*.
`CC(C)(O)C#Cc1ccc(C(=O)NCc2ccccc2)s1` gave hDAT+cocaine 0.024.
`COc1ccc(N2CCN(Cc3cc(=O)oc4c3ccc3ccccc34)CC2)cc1` gave D1 mod -0.64 and Ecoli tolC -5.
Screening O=C(Nc1ccccc1N1CCOCC1)c1ccccc1NS(=O)(=O)c1ccc(F)cc1 returned PostGolgi ctrl 34*, E coli WT exp -1 and PostGolgi yeast 2.
For CCCNS(=O)(=O)c1ccc(CCC(=O)N2CCOCC2)cc1 the results were D1 mod 0.27, hDAT+cocaine -0.21, PostGolgi ctrl 5, E coli WT exp -1, PostGolgi yeast -7 and Ecoli tolC -26.
`Cc1cc(C)c(C#N)c(SCC(=O)N2CCN(Cc3ccccc3)CC2)n1` gave D1 mod 0.17, hDAT+cocaine 1.2, PostGolgi ctrl 31*, E coli WT exp -2, PostGolgi yeast 16 and Ecoli tolC 9.
Screening c1cc(-c2nc3cc(Oc4ccc5oc(-c6ccncc6)nc5c4)ccc3o2)ccn1 returned D1 mod -0.52 and Ecoli tolC -7.
`CCOC(=O)C1=C(C)NC(=O)NC1c1cccnc1` (stereo not drawn) gave D1 mod -7.8*, hDAT+cocaine 0.26, PostGolgi ctrl 2, E coli WT exp -5, PostGolgi yeast -2 and Ecoli tolC -14.
`NS(=O)(=O)c1ccc(N2N=C(c3ccccc3)CC2c2ccc(F)cc2)cc1` (stereo not drawn) gave hDAT+cocaine -0.051, PostGolgi ctrl 50*, E coli WT exp -12 and PostGolgi yeast 14.
`CCOC(=O)c1c(C=O)c(C)n(Cc2ccccc2)c1C` gave hDAT+cocaine -0.91, PostGolgi ctrl 10, E coli WT exp -1 and PostGolgi yeast 0.
For O=[N+]([O-])c1cc(-n2cnnn2)ccc1N1CCC(Cc2ccccc2)CC1 the results were hDAT+cocaine 1.6, PostGolgi ctrl 74*, E coli WT exp -18 and PostGolgi yeast 1.
`CCOc1nc(Nc2ccc(OC)c(Cl)c2)nc(OCC)n1` gave hDAT+cocaine -0.049, PostGolgi ctrl 36*, E coli WT exp -12 and PostGolgi yeast 14.
`CCCOc1ccc(C2C(=O)N(C3CCCCC3)CC(=O)N2C2CC2)cc1OC` (stereo not drawn) gave D1 mod -0.79, hDAT+cocaine 0.68, PostGolgi ctrl 5, E coli WT exp 3, PostGolgi yeast -1 and Ecoli tolC -16.
`Cc1cccc(NC(=O)c2nc[nH]c2C(=O)NCC(=O)OC(C)(C)C)c1` gave hDAT+cocaine 0.0096.
Screening CC(CCCCC(=O)Nc1ccc(C(F)(F)F)cc1)NCCc1cnc[nH]1 (stereo not drawn) returned hDAT+cocaine -0.63.
Screening OCc1nc2ccccc2n1CC(O)Cn1ccc2ccccc21 (stereo not drawn) returned D1 mod -0.29, hDAT+cocaine 0.7, PostGolgi ctrl 5, E coli WT exp 2, PostGolgi yeast -5 and Ecoli tolC -5.
Screening O=c1c2ccccc2nc(SCc2nc(-c3ccccc3)no2)n1-c1ccc(F)cc1 returned D1 mod -0.39, hDAT+cocaine -0.093, PostGolgi ctrl 11, E coli WT exp -19, PostGolgi yeast 1 and Ecoli tolC -6.
CC(=O)Nc1ccc(S(=O)(=O)N2CCN(c3cccc(C)c3C)CC2)cc1 was read as D1 mod -1.3, hDAT+cocaine 0.0043, PostGolgi ctrl 51*, E coli WT exp -1, PostGolgi yeast 2 and Ecoli tolC 22.
Screening COc1cc(C(=O)N[C@H](C(=O)NC2CCCCCC2)C(C)C)cc(OC)c1OC returned hDAT+cocaine -0.16, PostGolgi ctrl -5, E coli WT exp 4 and PostGolgi yeast -10.
Screening CC(C(=O)NCC1CCCO1)N(C(=O)c1snc(C(N)=O)c1N)c1ccccc1 (stereo not drawn) returned D1 mod -0.13, hDAT+cocaine 0.47, PostGolgi ctrl 30*, E coli WT exp -1, PostGolgi yeast 2 and Ecoli tolC -9.
Screening O=C(NCC1(c2ccccc2)CCCC1)c1cccc(Br)c1 returned hDAT+cocaine 0.6, PostGolgi ctrl 29, E coli WT exp -5 and PostGolgi yeast 4.
For Cn1nc(-c2ccc(Cl)cc2)c2cc(C(=O)N3CCCC3)sc21 the results were D1 mod -3.2*, hDAT+cocaine 0.86, PostGolgi ctrl 19, E coli WT exp -5, PostGolgi yeast 3 and Ecoli tolC 12.
`CSc1nnc(-c2ccc(F)cc2)o1` gave D1 mod -1.1, hDAT+cocaine 0.39, PostGolgi ctrl 7, E coli WT exp 10, PostGolgi yeast 9 and Ecoli tolC -13.
`CC(C)C(c1nnnn1Cc1ccco1)N1CCN(c2nc3ccccc3s2)CC1` (stereo not drawn) gave D1 mod 0.1, hDAT+cocaine 1.4, PostGolgi ctrl 41*, E coli WT exp -1, PostGolgi yeast 5 and Ecoli tolC 16.
C=CCn1c(COc2cccc3ccc(C)nc23)nnc1SCC(N)=O was read as hDAT+cocaine 0.88, PostGolgi ctrl 4, E coli WT exp 3, PostGolgi yeast -4 and Ecoli tolC -4.
`Cc1ccc(NS(=O)(=O)c2cc(C(=O)N3CCOCC3)ccc2C)cc1` gave D1 mod 0.59, hDAT+cocaine -0.78, PostGolgi ctrl 7, E coli WT exp 2, PostGolgi yeast 48* and Ecoli tolC 11.
`COc1ccc(S(=O)(=O)Nc2ccc(C)cc2)cc1OC` gave D1 mod 2.7, hDAT+cocaine -0.4, PostGolgi ctrl 17, E coli WT exp 3, PostGolgi yeast -1 and Ecoli tolC 6.
`Oc1ccccc1NCC(O)Cn1ccc2ccccc21` (stereo not drawn) gave D1 mod -0.72, hDAT+cocaine -0.81, PostGolgi ctrl 37*, E coli WT exp 7, PostGolgi yeast 16 and Ecoli tolC 55.
Screening COc1ccc(-c2onc3ccc(Cl)cc23)cc1OC returned D1 mod 13* and Ecoli tolC 27.
Screening Cn1c(=O)c2c(nc(Br)n2C)n(C)c1=O returned D1 mod -1.6*, hDAT+cocaine -0.077, PostGolgi ctrl 10, E coli WT exp 1, PostGolgi yeast -1 and Ecoli tolC -8.
For O=c1c2ccccc2nnn1CSc1nc2cc(Cl)ccc2c(=O)n1Cc1ccco1 the results were D1 mod -0.2, hDAT+cocaine 0.16 and Ecoli tolC -7.
Screening CNc1nc(Cl)nc(NC(C)(C)C)n1 returned hDAT+cocaine -0.29, PostGolgi ctrl 12, E coli WT exp 4 and PostGolgi yeast 0.
CCCS(=O)(=O)c1c(S(=O)(=O)CCC)c2c3ccccc3ccn2c1C(N)=O was read as D1 mod -0.14, hDAT+cocaine 0.73, PostGolgi ctrl 4, E coli WT exp 7, PostGolgi yeast 1 and Ecoli tolC -7.
